In ChEMBL document CHEMBL1649261, “Pharmacodynamic profile of tigecycline against methicillin-resistant Staphylococcus aureus in an experimental pneumonia model” (Antimicrob Agents Chemother, 2009):

Key:
Assay type in all cases: functional
Staphylococcus aureus [1] = test: Antibacterial activity against methicillin-susceptible Staphylococcus aureus ATCC 29213 by microdilution method
Summary of the method: (§1)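 Tigecycline MIC measured in triplicate by broth microdilution following CLSI guidelines. Isolates were stored at −80°C in skim milk and subcultured twice on blood agar before testing.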

Staphylococcus aureus [2] = test: Antibacterial activity against hospital-acquired methicillin-resistant Staphylococcus aureus 152 by microdilution method; summary of the method: as §1
Staphylococcus aureus [3] = test: Antibacterial activity against community-acquired methicillin-resistant Staphylococcus aureus 144 by microdilution method; summary of the method: as §1
Staphylococcus aureus [4] = test: Antibacterial activity against community-acquired methicillin-resistant Staphylococcus aureus 147 by microdilution method; summary of the method: as §1
Staphylococcus aureus [5] = test: Antibacterial activity against hospital-acquired methicillin-resistant Staphylococcus aureus 56 by microdilution method; summary of the method: as §1

Work on `C[C@H]1COc2c(N3CCN(C)CC3)c(F)cc3c(=O)c(C(=O)O)cn1c23.C[C@H]1COc2c(N3CCN(C)CC3)c(F)cc3c(=O)c(C(=O)O)cn1c23.O` [LEVOFLOXACIN] yielded an MIC (Staphylococcus aureus [1]) of 0.25 µg/mL, an MIC (Staphylococcus aureus [2]) of 0.25 µg/mL and an MIC (Staphylococcus aureus [3]) of 0.5 µg/mL. For the same molecule, the MIC (Staphylococcus aureus [4]) was 8 µg/mL and the MIC (Staphylococcus aureus [5]) was 0.25 µg/mL.
